Screening results (PubChem BioAssay)
Only a selection was taken, and hits are over-represented in it overall.
HUVEC inhibit: inhibitors of human endothelial cell proliferation | HUVEC proliferation, CellTiter-Glo luminescence, 72 h; stronger effect = lower value | viability, % at 10 µM (by protocol) | 1.1% of 86,000 active | AID 648;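 active means viability at or below 30%; inactive means viability above 30%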;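 further: 100% = median luminescence of DMSO-only cell control wells on each plate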
bCat KO growth: beta-catenin-lacking colon tumor cell growth suppression; HCT116 beta-catenin knockout viability, CellTiter-Glo, 60 h; stronger effect = lower value; AID 818; 1.5% of 140,000 active; viability, % at 10 µM;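 active means viability at or under a set limit, the compound median less 4 SD, cut at about 6% in these data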;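 further: 0% = Hyamine 1622 control at 20 µM and 100% = untreated cell control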
H69AR growth 86K: growth inhibitors of human H69AR lung tumor cells; viability, % at 10 µM; H69AR lung tumor viability, ATP luminescence, 72 h; stronger effect = lower value; 6% of 85,000 active;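 active means viability at or below 40%; inactive means viability above 40%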;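 further: multidrug resistant small cell line overexpressing MRP-1 efflux transporter; 100% = mean luminescence of untreated control wells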
Fibroblast inh: blocks proliferation of human lung fibroblasts. AID 719. viability, % at 10 µM. 1.1% of 85,000 active. LL 47 human lung fibroblast viability, ATP luminescence; stronger effect = lower value;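 active means viability at or below 50% in the single dose screen; inactive means viability above 50%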;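 further: compound exposure lasted 72 h before the ATP readout; 100% = median luminescence of untreated cell-only wells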
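Times – overnight cell rest, 72 h compound treatment at 37 °C · Test system – human lung fibroblast line LL 47, low passage · Amount – 1,150 cells in each well · Controls – cell-only wells, no compound · Doses – 0.1% DMSO in all compound wells · Measured by – CellTiter-Glo luminescence · Buffer or medium – IMEM plus 15% FBS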
PTEN del growth: PTEN-deleted cell growth suppression; AID 827; 1.2% of 140,000 active; viability, % at 10 µM; HCT116 PTEN-null viability, CellTiter-Glo, 60 h; stronger effect = lower value;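 active means viability at or below a set limit, 4 SD under the median of all tested compounds, cut at about 3.7% in these data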;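 further: PTEN knockout HCT116 line with beta catenin targeted HCT116 as companion control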
* marks the source's active call; other numbers are inactive results; / = not tested or not shown.

SMILES | HUVEC inhibit | bCat KO growth | H69AR growth 86K | Fibroblast inh | PTEN del growth
COc1ccc(N2CCN(C(c3cc(OC)ccc3OC)c3nnnn3CC3CCCO3)CC2)cc1 (stereo not drawn) | 93 | 0.9* | 93 | 97 | 0.7*
O=C(Nc1ccc2nc(-c3ccccc3)[nH]c2c1)c1ccco1 | 88 | 75 | 39* | 93 | 73
Oc1ccc(Nc2nc3ccccc3nc2Nc2ccc(O)cc2)cc1 | 32 | 1.8* | 2.3* | 4.0* | 1.6*
CC(C)CC(NC(=O)CCl)c1ccccc1 (stereo not drawn) | / | 57 | / | / | 62
CCOC(=O)N1CCC(=NNC(=O)c2ccccc2F)CC1 | / | 99 | / | / | 96
O=C(/C=C/c1ccc(Br)cc1)c1ccc(NC2=NCCCS2)cc1 | / | 3.2* | / | / | 2.4*
COC(=O)c1cc(=O)n(Cc2ccc(OC)c(OC)c2)c(=Nc2ccc(F)cc2)s1 | 17* | 2.0* | 1.9* | 12* | 2.0*
O=C(Nc1ccc2nc(-c3cccnc3)[nH]c2c1)C1CCCCC1 | 75 | 96 | 25* | 103 | 94
CC(=O)c1c(C)[nH]c(C(=O)COC(=O)CN(C)S(=O)(=O)c2ccc(Cl)cc2)c1C | 96 | 95 | 60 | 105 | 104
Cc1cc(C)cc(Cn2ncc(Cl)c(Cl)c2=O)c1 | / | 1.9* | / | / | 1.6*
O=C(COC(=O)COc1cccc(Br)c1)Nc1c(Cl)cccc1Cl | / | 98 | / | / | 98
Cc1cc(Nc2nc3ccccc3nc2Cl)n(-c2ccc([N+](=O)[O-])cc2)n1 | 67 | 20 | 21* | 68 | 38
COc1ccccc1/C=c1\sc2nc(-c3ccco3)nn2c1=O | 97 | 92 | 36* | 97 | 109
COc1ccc(-c2ccc(C#N)c(SCC(=O)Nc3sc4c(c3C#N)CCC4)n2)cc1OC | 8.7* | 49 | 1.0* | 68 | 62
CCCCNC(=O)c1ccc2c(c1)ncn2C1CCCC1 | 92 | 93 | 33* | 108 | 91
Cc1ccccc1NC(=O)C1CCN(c2cc(-c3ccccc3)nc3ncnn23)CC1 | 104 | 62 | 37* | 90 | 41
COc1ccc(Nc2cc(C)nc3nc(C)nn23)c(OC)c1 | 100 | 86 | 85 | 97 | 97
CCN1CCCC1CNC(=O)c1cc2c(-c3ccc(Cl)cc3)nn(C)c2s1 (stereo not drawn) | 1.7* | 3.2* | 2.1* | 11* | 6
O=c1c2ccccc2sn1-c1ccc(S(=O)(=O)N2CCCCC2)cc1 | 62 | / | 44 | 37* | /
Oc1ccc(N=C/C=C/c2cccc(Br)c2)cc1-c1nc2ccccc2s1 | / | 5.1* | / | / | 5
COc1ccc(-c2cc(-c3cc(F)ccc3O)[nH]n2)cc1OC | 44 | 32 | 52 | 78 | 34
COc1ccc(CNC(=O)CCSc2nc(-c3ccc4c(c3)OCO4)cc(C(F)(F)F)n2)cc1 | 64 | 71 | 33* | 97 | 61
COc1ccc(C2c3c(ncn(CCN4CCOCC4)c3=N)Oc3ccc4ccccc4c32)cc1OC (stereo not drawn) | 71 | 49 | 1.9* | 89 | 43
COc1cc2cc(CN(CCc3ccccc3C)C(=S)NCCCN(C)C)c(=O)[nH]c2cc1OC | / | 2.2* | / | / | 1.8*
N=c1c(S(=O)(=O)c2ccccc2)cc2c(=O)n3ccccc3nc2n1CCN1CCOCC1 | 91 | / | 73 | 103 | /
SMILES | HUVEC inhibit | bCat KO growth | H69AR growth 86K | Fibroblast inh | PTEN del growth
Cc1ccc2c3c(c(SCC(=O)Nc4nonc4C)nc2c1)CCCC3 | 76 | 93 | 16* | 88 | 100
Cc1nc2cc(C(=O)OCC(=O)Nc3ccc(C#N)cc3)ccc2n1-c1ccccc1 | / | 95 | / | / | 95
Cc1cc(NC(=O)c2ccc3c(c2)OCCO3)no1 | 85 | 79 | 34* | 96 | 72
CCOC(=O)c1c(NC(=O)CSc2nnc(CNC(=O)c3ccco3)n2C)sc2c1CCC2 | 79 | 86 | / | 90 | 91
COc1ccc(/C=N/NC(=O)c2nc(Cl)c(Cl)c(N)c2Cl)cc1COc1ccc(F)cc1F | / | 2.0* | / | / | 5
N#Cc1cc2c(nc1SCC(=O)Nc1sc3c(c1C#N)CCC3)CCCC2 | 63 | 97 | 7.2* | 84 | 93
Cc1ccc(-n2[nH]c3c4c(ccc3c2=O)C(=O)c2ccccc2C4=O)cc1 | / | 104 | / | / | 105
CCOC(=O)c1ccc(Oc2c(C)oc3cc(OS(C)(=O)=O)ccc3c2=O)cc1 | / | 82 | / | / | 79
O=C(Nc1nc(-c2ccccn2)cs1)c1ccc(Br)s1 | 24* | 7 | 13* | 27* | 13
c1ccc(-c2ccc(C3=Nn4c(Cn5nnc6ccccc65)nnc4SC3)cc2)cc1 | / | 72 | / | / | 61
Oc1ccccc1-c1nc(NCC2CCCO2)c2ccccc2n1 (stereo not drawn) | 54 | 64 | 36* | 79 | 61
CCCNCC1C(Oc2ccc(Cl)cc2)C(=O)N1c1ccccc1C (stereo not drawn) | / | 70 | / | / | 64
COC(=O)C(C)Sc1nc2c(c(-c3ccc(OC)cc3)c1C#N)-c1ccccc1C2=O (stereo not drawn) | 55 | / | 34* | 88 | /
CC1=CC(=NOC(=O)c2cccc([N+](=O)[O-])c2)C=C(C)C1=O | 96 | 9 | 74 | 91 | 27
CCCCNC(=S)N/N=C/c1ccccc1F | / | 87 | / | / | 78
CCOc1cc(C2C(C#N)=C(N)OC(C)=C2C(C)=O)c(Br)c(Br)c1OC(C)C (stereo not drawn) | 31 | 12 | 3.2* | 62 | 10
CCCCCCn1c(CN2CCN(C(=O)OCC)CC2)nc2c1c(=O)n(C)c(=O)n2C | 93 | / | 53 | 101 | /
C=C1C(=O)[C@@]23[C@H](O)C[C@@H]4C(C)(C)CC[C@H](O)[C@]4(C)[C@@H]2C[C@H](O)[C@@H]1[C@H]3O | / | 9 | / | / | 5
COc1ccc(C(=O)NCCNC(=O)c2cc(OCC(F)(F)F)ccc2OCC(F)(F)F)cc1 | 103 | 92 | 93 | 96 | 93
CC(=O)N1CCC(N(CCCOC(C)C)C(=O)Nc2ccc(Cl)cc2)CC1 | 94 | / | 97 | 104 | /
CCOC(=O)c1cnc(SCc2nc(N)nc(Nc3ccccc3)n2)nc1N | 106 | 46 | 32* | 97 | 37
COc1ccc2cc(C(c3nnnn3Cc3ccc(F)cc3)N3CCCCCC3)c(=O)[nH]c2c1 (stereo not drawn) | 92 | 95 | 37* | 98 | 99
c1ccc(-n2ncc3c(NCCCN4CCOCC4)ncnc32)cc1 | 95 | 93 | 84 | 106 | 88
O=C(/C=C/NNC(=O)c1ccccc1)c1ccccc1 | 101 | 87 | 87 | 20* | 91
COc1ccc(/C=C2\CCc3ccccc3C2=O)cc1Cn1cccn1 | / | 2.9* | / | / | 2.2*
Cn1c(SC2=CS(=O)(=O)c3ccccc32)nc2ccccc21 | 43 | 2.5* | 0.6* | 2.2* | 1.4*
Cc1ccc(S(=O)(=O)CCc2nnc(N)s2)cc1 | 110 | 96 | 84 | 111 | 106
C(=C/c1ccnc2nc(SC/C=C/c3ccccc3)nn12)/c1ccccc1 | / | 81 | / | / | 79
